Source: ChEMBL document CHEMBL1151915, “Structure-activity relationship studies of small-molecule inhibitors of Wnt response” (Bioorg Med Chem Lett, 2009)
In brackets after ≈: the same amount, converted by molar mass. Activity calls are given as the source filed them. No cut-off for these calls is given here.

Experiments:
[1] = species: Danio rerio; assay: Inhibition of fin regeneration in zebrafish; type: functional
[2] = Half life in mouse liver S9 fraction; type: ADME, subcellular
[3] = Half life in mouse blood; type: ADME, tissue-based
In short: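 Compound at 2 μM incubated in whole blood from C57BL/6 mice; incubation stopped at set time points by adding methanol; saline or buffer incubations run as controls.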

[4] = Half life in mouse hepatocytes; type: ADME, cell-based, Liver, Hepatocyte
In short: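 Cryopreserved murine CD1 hepatocytes (10^5 cells) incubated with 2 μM compound; reactions stopped at set time points with methanol; saline or buffer incubations served as controls.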

half-life [2] | half-life [3] | half-life [4] | SMILES | MIC [1] | inhibition [1]
20 min | 60 min | 20 min | O=C(Nc1cccc2cccnc12)c1ccc(N2C(=O)[C@@H]3[C@H](C2=O)[C@@H]2C=C[C@H]3C2)cc1 | 0.5 µM (≈ 0.205 µg/mL) | 
 |  |  | O=C(Nc1ccc(F)cc1F)c1ccc(N2C(=O)[C@@H]3[C@H](C2=O)[C@@H]2C=C[C@H]3C2)cc1 |  | Active
 |  | 60 min | O=C(Nc1ccc(F)cc1)c1ccc(N2C(=O)[C@@H]3[C@H](C2=O)[C@@H]2C=C[C@H]3C2)cc1 |  | 
 |  | 10 min | COc1ccccc1NC(=O)c1ccc(N2C(=O)[C@@H]3[C@H](C2=O)[C@@H]2C=C[C@H]3C2)cc1 |  | 
